Source: ChEMBL document CHEMBL3108692, “Potent Targeting of the STAT3 Protein in Brain Cancer Stem Cells: A Promising Route for Treating Glioblastoma” (ACS Med Chem Lett, 2013)
Activity calls are given as the source filed them. The rule behind the calls is not given here.

How the values were obtained:
[1] = target: Proto-oncogene tyrosine-protein kinase Src (Homo sapiens) (UniProt P12931); assay: Inhibition of c-Src (unknown origin) at 5 uM after 120 mins relative to control
[2] = target: Tyrosine-protein kinase JAK1 (Homo sapiens) (UniProt P23458); assay: Inhibition of JAK1 (unknown origin) at 5 uM after 120 mins
[3] = target: Tyrosine-protein kinase JAK2 (Homo sapiens) (UniProt O60674); assay: Inhibition of JAK2 (unknown origin) at 5 uM after 120 mins relative to control
[4] = target: Mitogen-activated protein kinase 3 (Homo sapiens) (UniProt P27361); assay: Inhibition of ERK1 (unknown origin) at 5 uM after 120 mins
[5] = target: RAC-alpha serine/threonine-protein kinase (Homo sapiens) (UniProt P31749); assay: Inhibition of AKT1 (unknown origin) at 5 uM after 120 mins
[6] = target: Epidermal growth factor receptor (Homo sapiens) (UniProt P00533); assay: Inhibition of EGFR in human 147EF cells after 6 hrs by Western blotting analysis; assay type: cell-based
[7] = species: Homo sapiens; assay: Inhibition of MAPK in human 147EF cells after 6 hrs by Western blotting analysis; assay type: cell-based
[8] = species: Homo sapiens; assay: Inhibition of AKT in human 147EF cells after 6 hrs by Western blotting analysis; assay type: cell-based
[9] = target: Proto-oncogene tyrosine-protein kinase Src (Homo sapiens) (UniProt P12931); assay: Inhibition of Src in human 147EF cells after 6 hrs by Western blotting analysis; assay type: cell-based
[10] = target: Tyrosine-protein kinase JAK2 (Homo sapiens) (UniProt O60674); assay: Inhibition of JAK2 in human 147EF cells after 6 hrs by Western blotting analysis; assay type: cell-based
[11] = target: T1, Signal transducer and activator of transcription 3 (Homo sapiens, UniProt P40763); assay: Competitive binding affinity to STAT3 SH2 domain (unknown origin) assessed as inhibition of interaction with FAMpYLPQTV after 15 to 30 mins by fluorescent polarization assay
[12] = Cytotoxicity against HF2006 cells assessed as cell viability at 5 uM after 3 days by Alamar Blue assay; assay type: cell-based; settings: human, 72 h
How it was run: (§1)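 Normal human fetal astrocytes (healthy, non-tumor cells) were exposed to compounds at concentrations up to 5 μM, with viability as the cytotoxicity read-out.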

[13] = Cytotoxicity against HF2003 cells assessed as cell viability at 5 uM after 3 days by Alamar Blue assay; assay type: cell-based; settings: human, 72 h; how it was run: as §1
[14] = Cytotoxicity against human 30M cells assessed as cell viability after 3 days by Alamar Blue assay; settings: 72 h
[15] = Cytotoxicity against human 84EF cells assessed as cell viability after 3 days by Alamar Blue assay; settings: 72 h
[16] = Cytotoxicity against human 25EF cells assessed as cell viability after 3 days by Alamar Blue assay; settings: 72 h
[17] = Cytotoxicity against human 73EF cells assessed as cell viability after 3 days by Alamar Blue assay; settings: 72 h
[18] = Cytotoxicity against human 67EF cells assessed as cell viability after 3 days by Alamar Blue assay; settings: 72 h
[19] = cells; settings: Homo sapiens, 72 h
[20] = tested on: BT73; assay: Antitumor activity against human BT73 cells xenografted in NOD-SCID mouse assessed as decrease in tumor size at 10 mg/kg, ip administered as 4 days on/3 days off schedule measured 2 hrs post last dose by hematoxylin/eosin staining; assay type: functional, organism-based; parameters: dose 10 mg/kg
How it was run: (§2)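 Mice were NOD-SCID with orthotopic BT73 human glioma xenografts. Starting on day 7, they received 10 intraperitoneal doses of 10 mg/kg or vehicle on a 4 days on/3 days off schedule. Animals were killed 2 h after the last dose and brain tumors excised. Read-outs were hematoxylin/eosin staining for tumor cellularity and immunohistochemistry for pSTAT3, Ki67 (proliferation) and TUNEL (apoptosis).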

[21] = species: Homo sapiens; assay: Induction of apoptosis in human 147EF cells assessed as PARP cleavage at 0.1 to 1 uM after 3 hrs by Western blotting analysis; assay type: functional, cell-based
[22] = species: Homo sapiens; assay: Inhibition of AKT phosphorylation in human 147EF cells at 0.1 to 1 uM after 3 hrs by Western blotting analysis; assay type: cell-based
[23] = Cytotoxicity against human 73M cells assessed as cell viability after 8 days by Alamar Blue assay; assay type: functional, cell-based; settings: 192 h
[24] = target: T1, Signal transducer and activator of transcription 3; assay: Inhibition of STAT3 phosphorylation at Y705 in human 147EF cells at 0.1 to 1 uM after 3 hrs by Western blotting analysis; assay type: cell-based
[25] = Cytotoxicity against human 30M cells assessed as cell viability after 8 days by Alamar Blue assay; assay type: functional, cell-based; settings: 192 h
[26] = target: T1, Signal transducer and activator of transcription 3; assay: Inhibition of STAT3 phosphorylation at Y705 in human 73M cells at 1 uM; assay type: cell-based
How it was run: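 Human 73M glioblastoma brain tumour stem cells were exposed to the inhibitor alongside the JAK2 inhibitor reference WP1066. Activated STAT3 was then read out by Western blot for STAT3 phosphorylated at Y705.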

[27] = target: Platelet-derived growth factor receptor beta (Homo sapiens) (UniProt P09619); assay: Inhibition of PDGFRB (unknown origin) expressed in HEK293 cells at 500 nM preincubated for 1 hr followed by compound washout measured after 30 mins by qPCR analysis relative to control; assay type: cell-based
[28] = target: Tyrosine-protein kinase Fyn (Homo sapiens) (UniProt P06241); assay: Inhibition of FYN (unknown origin) SH3 domain expressed in HEK293 cells at 500 nM preincubated for 1 hr followed by compound washout measured after 30 mins by qPCR analysis; assay type: cell-based
[29] = target: Tyrosine-protein kinase Fer (Homo sapiens) (UniProt P16591); assay: Inhibition of FER (unknown origin) SH3 domain expressed in HEK293 cells at 500 nM preincubated for 1 hr followed by compound washout measured after 30 mins by qPCR analysis; assay type: cell-based
[30] = target: Tyrosine-protein kinase Fes/Fps (Homo sapiens) (UniProt P07332); assay: Inhibition of FES (unknown origin) SH3 domain expressed in HEK293 cells at 500 nM preincubated for 1 hr followed by compound washout measured after 30 mins by qPCR analysis; assay type: cell-based
[31] = target: Tyrosine-protein kinase JAK2 (Homo sapiens) (UniProt O60674); assay: Inhibition of JAK2 (unknown origin) SH2 domain expressed in HEK293 cells at 500 nM preincubated for 1 hr followed by compound washout measured after 30 mins by qPCR analysis; assay type: cell-based
[32] = target: Tyrosine-protein kinase JAK1 (Homo sapiens) (UniProt P23458); assay: Inhibition of JAK1 (unknown origin) SH2 domain expressed in HEK293 cells at 500 nM preincubated for 1 hr followed by compound washout measured after 30 mins by qPCR analysis; assay type: cell-based
[33] = target: T2, Signal transducer and activator of transcription 5A (Homo sapiens, UniProt P42229); assay: Binding affinity to His-tagged STAT5 (unknown origin) by SPR spectroscopic analysis
T2 sequence (P42229 whole entry): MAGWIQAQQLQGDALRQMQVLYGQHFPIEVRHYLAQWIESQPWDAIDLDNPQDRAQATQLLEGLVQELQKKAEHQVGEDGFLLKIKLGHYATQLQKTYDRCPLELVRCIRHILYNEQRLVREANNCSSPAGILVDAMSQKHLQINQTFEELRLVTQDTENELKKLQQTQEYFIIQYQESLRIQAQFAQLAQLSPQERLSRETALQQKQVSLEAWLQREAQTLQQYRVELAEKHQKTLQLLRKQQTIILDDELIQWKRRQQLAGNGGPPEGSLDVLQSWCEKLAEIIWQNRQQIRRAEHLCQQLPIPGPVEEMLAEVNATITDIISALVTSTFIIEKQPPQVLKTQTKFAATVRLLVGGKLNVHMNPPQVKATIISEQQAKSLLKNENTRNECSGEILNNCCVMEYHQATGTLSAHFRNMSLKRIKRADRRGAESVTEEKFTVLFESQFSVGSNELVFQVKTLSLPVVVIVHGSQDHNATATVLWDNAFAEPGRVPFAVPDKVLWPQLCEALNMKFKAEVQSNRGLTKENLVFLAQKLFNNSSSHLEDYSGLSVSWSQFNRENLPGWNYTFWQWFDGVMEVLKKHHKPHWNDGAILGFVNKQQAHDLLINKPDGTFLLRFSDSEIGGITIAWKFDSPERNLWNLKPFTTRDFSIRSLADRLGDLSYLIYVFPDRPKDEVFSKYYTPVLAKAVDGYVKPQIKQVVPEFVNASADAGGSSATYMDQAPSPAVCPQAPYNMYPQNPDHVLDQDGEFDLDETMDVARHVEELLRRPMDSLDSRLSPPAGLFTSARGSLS
How it was run: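 SPR binding to STAT3 and STAT5 proteins was run at several analyte concentrations: 5.000, 1.667, 0.556 and 0.185 μM.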

[34] = tested on: BT73; assay: Antitumor activity against human BT73 cells xenografted in NOD-SCID mouse assessed as induction of apoptosis in tumor at 10 mg/kg, ip administered as 4 days on/3 days off schedule measured 2 hrs post last dose by TUNEL assay; assay type: functional, organism-based; parameters: dose 10 mg/kg; how it was run: as §2
[35] = tested on: BT73; assay: Antitumor activity against human BT73 cells xenografted in NOD-SCID mouse assessed as tumor growth inhibition by measuring downregulation of Ki67 protein expression at 10 mg/kg, ip administered as 4 days on/3 days off schedule measured 2 hrs post last dose; assay type: functional, organism-based; parameters: dose 10 mg/kg; how it was run: as §2
[36] = tested on: Mus musculus; assay: In vivo inhibition of STAT3 phosphorylation in tumor of NOD-SCID mouse xenografted with human BT73 cells at 10 mg/kg, ip administered as 4 days on/3 days off schedule measured 2 hrs post last dose; assay type: functional, organism-based; parameters: dose 10 mg/kg; how it was run: as §2
[37] = target: Platelet-derived growth factor receptor beta (Homo sapiens) (UniProt P09619); assay: Inhibition of PDGFRB (unknown origin) at 10 uM by enzymatic assay

Tyrosine-protein kinase JAK2 (Homo sapiens), sequence (O60674 whole entry, the tested form may be a part): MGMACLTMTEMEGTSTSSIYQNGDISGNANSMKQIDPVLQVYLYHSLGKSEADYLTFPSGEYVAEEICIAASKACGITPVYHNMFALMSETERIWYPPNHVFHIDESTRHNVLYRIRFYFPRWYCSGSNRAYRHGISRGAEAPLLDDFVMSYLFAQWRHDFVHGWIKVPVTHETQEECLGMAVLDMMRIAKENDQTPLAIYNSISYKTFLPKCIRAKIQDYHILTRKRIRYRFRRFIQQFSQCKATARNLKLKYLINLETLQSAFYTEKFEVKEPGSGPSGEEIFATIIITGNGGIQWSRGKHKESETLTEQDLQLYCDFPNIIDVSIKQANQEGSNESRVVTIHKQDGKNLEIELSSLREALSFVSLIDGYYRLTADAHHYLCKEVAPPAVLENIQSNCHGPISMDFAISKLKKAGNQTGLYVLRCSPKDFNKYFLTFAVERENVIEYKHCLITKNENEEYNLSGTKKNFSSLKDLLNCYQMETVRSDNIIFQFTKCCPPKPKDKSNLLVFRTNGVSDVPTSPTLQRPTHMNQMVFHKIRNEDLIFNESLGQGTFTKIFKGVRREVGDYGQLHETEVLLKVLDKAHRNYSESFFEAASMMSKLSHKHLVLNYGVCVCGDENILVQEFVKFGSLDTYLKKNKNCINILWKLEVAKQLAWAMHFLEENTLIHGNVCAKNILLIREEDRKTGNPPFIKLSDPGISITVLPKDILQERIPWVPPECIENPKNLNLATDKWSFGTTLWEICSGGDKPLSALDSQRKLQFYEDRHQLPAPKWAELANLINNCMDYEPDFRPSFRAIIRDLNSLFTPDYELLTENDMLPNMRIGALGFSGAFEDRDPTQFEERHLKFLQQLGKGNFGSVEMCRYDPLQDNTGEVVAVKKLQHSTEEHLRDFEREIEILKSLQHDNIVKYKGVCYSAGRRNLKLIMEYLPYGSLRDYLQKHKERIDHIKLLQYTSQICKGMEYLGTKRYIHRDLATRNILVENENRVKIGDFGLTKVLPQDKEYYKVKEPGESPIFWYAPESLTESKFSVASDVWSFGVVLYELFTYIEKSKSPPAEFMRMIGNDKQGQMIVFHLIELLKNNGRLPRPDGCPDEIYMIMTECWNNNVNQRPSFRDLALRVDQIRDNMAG
T1 sequence (P40763 whole entry, the tested form may be a part): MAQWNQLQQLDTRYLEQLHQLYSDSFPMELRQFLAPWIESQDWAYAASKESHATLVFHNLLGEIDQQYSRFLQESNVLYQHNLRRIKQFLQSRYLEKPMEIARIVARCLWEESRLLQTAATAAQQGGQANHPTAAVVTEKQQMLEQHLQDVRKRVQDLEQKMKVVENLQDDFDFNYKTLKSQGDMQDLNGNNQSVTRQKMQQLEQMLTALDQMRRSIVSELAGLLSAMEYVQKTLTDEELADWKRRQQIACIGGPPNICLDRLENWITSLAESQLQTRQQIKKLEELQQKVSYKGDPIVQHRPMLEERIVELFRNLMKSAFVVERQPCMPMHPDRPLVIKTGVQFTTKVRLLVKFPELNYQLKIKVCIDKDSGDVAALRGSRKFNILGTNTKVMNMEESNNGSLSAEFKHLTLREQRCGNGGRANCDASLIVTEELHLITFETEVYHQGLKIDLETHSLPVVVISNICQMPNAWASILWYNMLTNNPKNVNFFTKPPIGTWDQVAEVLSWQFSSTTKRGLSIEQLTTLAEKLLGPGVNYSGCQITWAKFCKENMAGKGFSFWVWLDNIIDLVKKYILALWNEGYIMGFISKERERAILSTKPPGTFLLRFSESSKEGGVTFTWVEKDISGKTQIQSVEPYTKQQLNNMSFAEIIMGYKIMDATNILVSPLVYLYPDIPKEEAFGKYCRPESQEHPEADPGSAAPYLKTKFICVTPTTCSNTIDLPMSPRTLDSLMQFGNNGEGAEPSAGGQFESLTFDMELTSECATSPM
Proto-oncogene tyrosine-protein kinase Src (Homo sapiens), sequence (P12931 2-536 limits assumed): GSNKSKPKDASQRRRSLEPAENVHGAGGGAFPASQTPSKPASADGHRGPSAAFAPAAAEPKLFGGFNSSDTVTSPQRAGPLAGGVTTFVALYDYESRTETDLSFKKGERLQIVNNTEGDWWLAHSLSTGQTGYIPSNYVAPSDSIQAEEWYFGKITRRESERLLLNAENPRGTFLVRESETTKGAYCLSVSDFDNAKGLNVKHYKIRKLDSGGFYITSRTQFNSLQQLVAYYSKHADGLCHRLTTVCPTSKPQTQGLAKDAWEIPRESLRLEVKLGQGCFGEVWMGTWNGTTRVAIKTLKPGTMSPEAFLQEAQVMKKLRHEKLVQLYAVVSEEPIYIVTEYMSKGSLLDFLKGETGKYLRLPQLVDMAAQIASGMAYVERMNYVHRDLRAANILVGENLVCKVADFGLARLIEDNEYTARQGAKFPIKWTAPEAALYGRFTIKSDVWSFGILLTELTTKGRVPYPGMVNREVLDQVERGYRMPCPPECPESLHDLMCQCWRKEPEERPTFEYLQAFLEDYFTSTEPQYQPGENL
Tyrosine-protein kinase JAK1 (Homo sapiens), sequence (P23458 whole entry, the tested form may be a part): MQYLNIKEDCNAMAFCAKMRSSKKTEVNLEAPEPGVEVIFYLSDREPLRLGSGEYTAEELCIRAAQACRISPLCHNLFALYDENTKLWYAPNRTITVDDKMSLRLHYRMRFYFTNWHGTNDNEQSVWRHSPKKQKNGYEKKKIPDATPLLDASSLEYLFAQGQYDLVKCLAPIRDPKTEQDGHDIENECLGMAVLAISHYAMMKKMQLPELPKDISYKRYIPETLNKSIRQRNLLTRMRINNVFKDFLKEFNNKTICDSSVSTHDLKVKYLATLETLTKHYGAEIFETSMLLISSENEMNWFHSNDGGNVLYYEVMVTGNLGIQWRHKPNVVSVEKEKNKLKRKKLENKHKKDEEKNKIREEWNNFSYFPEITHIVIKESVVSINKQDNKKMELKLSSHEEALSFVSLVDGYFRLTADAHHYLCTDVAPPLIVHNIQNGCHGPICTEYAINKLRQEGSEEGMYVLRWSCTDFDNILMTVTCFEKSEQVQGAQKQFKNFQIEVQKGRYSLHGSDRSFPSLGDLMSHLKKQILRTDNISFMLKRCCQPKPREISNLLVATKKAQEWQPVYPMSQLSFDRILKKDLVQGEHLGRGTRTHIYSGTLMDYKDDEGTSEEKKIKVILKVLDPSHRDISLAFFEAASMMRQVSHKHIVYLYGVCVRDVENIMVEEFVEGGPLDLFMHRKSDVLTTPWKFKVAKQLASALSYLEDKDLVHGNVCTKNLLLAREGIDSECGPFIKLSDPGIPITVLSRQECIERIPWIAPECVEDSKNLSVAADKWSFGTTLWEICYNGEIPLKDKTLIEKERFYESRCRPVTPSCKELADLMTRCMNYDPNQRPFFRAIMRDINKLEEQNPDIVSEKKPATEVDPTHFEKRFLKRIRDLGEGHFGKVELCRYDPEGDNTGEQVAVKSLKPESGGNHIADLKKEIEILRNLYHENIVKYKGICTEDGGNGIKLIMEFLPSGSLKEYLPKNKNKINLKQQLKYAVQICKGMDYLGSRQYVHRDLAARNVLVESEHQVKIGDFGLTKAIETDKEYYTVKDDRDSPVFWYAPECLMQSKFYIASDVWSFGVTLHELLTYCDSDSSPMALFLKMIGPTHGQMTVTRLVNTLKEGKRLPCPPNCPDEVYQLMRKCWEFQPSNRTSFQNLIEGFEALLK
Platelet-derived growth factor receptor beta (Homo sapiens), sequence (P09619 whole entry, the tested form may be a part): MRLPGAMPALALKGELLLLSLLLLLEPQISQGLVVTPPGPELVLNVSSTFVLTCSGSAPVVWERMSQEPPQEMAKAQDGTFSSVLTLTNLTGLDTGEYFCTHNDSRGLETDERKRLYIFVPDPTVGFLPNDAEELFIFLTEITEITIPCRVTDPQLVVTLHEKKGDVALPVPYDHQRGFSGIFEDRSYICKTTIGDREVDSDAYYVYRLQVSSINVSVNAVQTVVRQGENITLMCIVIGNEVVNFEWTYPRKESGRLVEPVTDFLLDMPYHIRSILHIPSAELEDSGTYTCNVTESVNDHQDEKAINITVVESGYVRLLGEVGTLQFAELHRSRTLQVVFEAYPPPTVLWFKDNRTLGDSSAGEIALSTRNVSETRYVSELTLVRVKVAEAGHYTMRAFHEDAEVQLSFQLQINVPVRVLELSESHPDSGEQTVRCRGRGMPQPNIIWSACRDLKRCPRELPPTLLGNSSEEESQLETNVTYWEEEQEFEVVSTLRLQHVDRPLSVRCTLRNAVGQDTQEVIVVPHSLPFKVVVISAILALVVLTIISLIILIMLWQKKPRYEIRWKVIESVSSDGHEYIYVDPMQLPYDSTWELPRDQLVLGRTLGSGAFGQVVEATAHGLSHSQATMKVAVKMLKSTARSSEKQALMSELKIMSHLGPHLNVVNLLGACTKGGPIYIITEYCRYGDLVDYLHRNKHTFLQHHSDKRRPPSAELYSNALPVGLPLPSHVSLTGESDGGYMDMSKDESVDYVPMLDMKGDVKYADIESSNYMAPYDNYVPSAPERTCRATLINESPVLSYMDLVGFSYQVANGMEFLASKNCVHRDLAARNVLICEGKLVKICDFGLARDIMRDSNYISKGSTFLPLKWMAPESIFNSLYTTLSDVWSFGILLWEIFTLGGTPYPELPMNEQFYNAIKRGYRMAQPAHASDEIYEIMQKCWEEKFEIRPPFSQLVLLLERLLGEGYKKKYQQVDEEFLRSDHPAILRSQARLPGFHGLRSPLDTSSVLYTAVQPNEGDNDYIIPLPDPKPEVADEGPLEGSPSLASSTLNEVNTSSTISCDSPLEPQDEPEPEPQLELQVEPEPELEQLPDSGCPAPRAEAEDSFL
Mitogen-activated protein kinase 3 (Homo sapiens), sequence (P27361 whole entry): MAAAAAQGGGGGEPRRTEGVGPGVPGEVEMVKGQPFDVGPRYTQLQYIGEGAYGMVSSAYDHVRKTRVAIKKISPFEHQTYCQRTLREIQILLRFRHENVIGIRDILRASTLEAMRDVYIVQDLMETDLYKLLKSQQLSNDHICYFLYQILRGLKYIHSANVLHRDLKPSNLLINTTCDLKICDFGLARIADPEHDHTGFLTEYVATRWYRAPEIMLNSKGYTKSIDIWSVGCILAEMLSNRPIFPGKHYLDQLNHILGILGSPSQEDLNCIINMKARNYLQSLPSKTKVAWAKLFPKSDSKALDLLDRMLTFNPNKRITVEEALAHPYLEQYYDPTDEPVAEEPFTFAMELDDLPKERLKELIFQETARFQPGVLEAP

SMILES | inhibition [1] | inhibition [2] | inhibition [3] | inhibition [4] | inhibition [5] | inhibition [6] | inhibition [9] | inhibition [10] | inhibition [11] | IC50 [19] | inhibition [7] | inhibition [8] | Activity [12] | Activity [13] | IC50 [14] | IC50 [15] | IC50 [16] | IC50 [17] | IC50 [18] | also measured
CC(=O)Oc1cc(N(Cc2ccc(C3CCCCC3)cc2)C(=O)CN(C)S(=O)(=O)c2c(F)c(F)c(F)c(F)c2F)ccc1C(=O)O | 50% | inactive | 50% | inactive | inactive | inactive | inactive | inactive | inactive | 272 nM | inactive | inactive | Non-toxic | Non-toxic | 100 nM | 332 nM | 1140 nM | 1080 nM | 436 nM | –
CN(CC(=O)N(Cc1ccc(C2CCCCC2)cc1)c1ccc(C(=O)O)cc1)S(=O)(=O)c1c(F)c(F)c(F)c(F)c1F | 50% | inactive | 50% | inactive | inactive | inactive | inactive | inactive | – | 66 nM | inactive | inactive | Non-toxic | Non-toxic | 100 nM | 102 nM | 234 nM | 162 nM | 106 nM | Activity [20]: Active; Activity [21]: Active; inhibition [22]: Active; IC50 [23]: 1030 nM; inhibition [24]: Active; IC50 [25]: 430 nM; inhibition [26]: Active; inhibition [27]: 35%; inhibition [28]: inactive; inhibition [29]: inactive; inhibition [30]: inactive; inhibition [31]: inactive; inhibition [32]: inactive; Kd [33]: 464 nM; Activity [34]: Active; TGI [35]: Active; inhibition [36]: Active; inhibition [37]: inactive
CN(CC(=O)N(Cc1ccc(C2CCCCC2)cc1)c1ccc(C(=O)O)c(F)c1)S(=O)(=O)c1c(F)c(F)c(F)c(F)c1F | – | – | – | – | – | – | – | – | – | 90 nM | – | – | – | – | 100 nM | 202 nM | 592 nM | 438 nM | 214 nM | Ki [11]: 10000 nM

Further lines, with some results ahead:

inhibition [1] | inhibition [2] | inhibition [3] | inhibition [4] | inhibition [5] | inhibition [6] | inhibition [9] | inhibition [10] | inhibition [11] | IC50 [19] | SMILES | inhibition [7] | inhibition [8] | Activity [12] | Activity [13] | IC50 [14] | IC50 [15] | IC50 [16] | IC50 [17] | IC50 [18] | also measured
– | – | – | – | – | – | – | – | inactive | – | CCOC(=O)c1ccc(N(Cc2ccc(C3CCCCC3)cc2)C(=O)CN(C)S(=O)(=O)c2c(F)c(F)c(F)c(F)c2F)cc1 | – | – | – | – | – | – | – | – | – | –
– | – | – | – | – | – | – | – | inactive | – | COC(=O)c1ccc(N(Cc2ccc(C3CCCCC3)cc2)C(=O)CN(C)S(=O)(=O)c2c(F)c(F)c(F)c(F)c2F)cc1 | – | – | – | – | – | – | – | – | – | –
– | – | – | – | – | – | – | – | inactive | – | CN(CC(=O)N(Cc1ccc(C2CCCCC2)cc1)c1ccc(C(=O)OCOC(=O)C(C)(C)C)cc1)S(=O)(=O)c1c(F)c(F)c(F)c(F)c1F | – | – | – | – | – | – | – | – | – | –
